Source: ChEMBL document CHEMBL1149392, “PTP-1B inhibitors: cyclopenta[d][1,2]-oxazine derivatives” (Bioorg Med Chem Lett, 2006)
Activity calls are given as the source filed them. The calls are words filed in the database; no cut-off is given here.

Columns and labels:
[1] = target: T1, Tyrosine-protein phosphatase non-receptor type 1 (Homo sapiens) (UniProt P18031); experiment: Inhibitory activity against recombinant human PTP1B at 10 uM
T1 sequence (whole entry): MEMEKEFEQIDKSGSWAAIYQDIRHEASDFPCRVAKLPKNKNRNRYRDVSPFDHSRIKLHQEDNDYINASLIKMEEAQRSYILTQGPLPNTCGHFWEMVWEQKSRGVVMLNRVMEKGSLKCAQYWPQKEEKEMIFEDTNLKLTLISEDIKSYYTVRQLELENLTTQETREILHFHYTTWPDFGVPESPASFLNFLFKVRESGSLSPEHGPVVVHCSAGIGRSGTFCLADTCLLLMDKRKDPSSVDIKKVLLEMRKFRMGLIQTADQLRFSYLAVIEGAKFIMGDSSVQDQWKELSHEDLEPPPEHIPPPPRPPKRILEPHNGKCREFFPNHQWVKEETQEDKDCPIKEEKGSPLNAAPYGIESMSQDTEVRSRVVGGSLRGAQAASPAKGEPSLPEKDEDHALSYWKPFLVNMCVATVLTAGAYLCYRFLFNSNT

[2] = target: T2, Tyrosine-protein phosphatase non-receptor type 1 (Homo sapiens, UniProt P18031); experiment: Inhibitory activity against recombinant human PTP1B
T2 sequence (P18031 whole entry): T1 sequence (whole entry)
Outline: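 Recombinant human PTP-1B (0.1 μg) incubated with 20 μM fluorescein diphosphate and compound in 30 mM Tris, 75 mM NaCl, 0.67 mM EDTA, 1 mM DTT, pH 8.0, for 1 h at room temperature. Product fluorescein monophosphate read by fluorescence (ex 485 nm, em 538 nm). IC50 reported.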

[3] = target: Dual specificity protein phosphatase 3 (Homo sapiens, UniProt P51452); experiment: Inhibitory activity against VH1-related phosphatase VHR at 10 uM
Dual specificity protein phosphatase 3, sequence (P51452 whole entry, looked up): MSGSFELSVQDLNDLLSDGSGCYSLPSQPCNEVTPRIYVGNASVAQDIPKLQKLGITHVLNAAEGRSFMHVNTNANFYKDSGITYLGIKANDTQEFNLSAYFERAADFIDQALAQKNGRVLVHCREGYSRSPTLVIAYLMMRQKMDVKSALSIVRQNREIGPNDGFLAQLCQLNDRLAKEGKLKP
Outline: (§1)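 Phosphatase selectivity panel using fluorescein diphosphate substrate at 20 μM, the same level as in the PTP-1B assay. Compound tested at a single concentration of 10 μM; percent inhibition of enzyme activity reported.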

[4] = target: T3, Receptor-type tyrosine-protein phosphatase C (Homo sapiens) (UniProt P08575); experiment: Inhibitory activity against CD45 phosphatase at 10 uM; outline: as §1
T3 sequence (whole entry): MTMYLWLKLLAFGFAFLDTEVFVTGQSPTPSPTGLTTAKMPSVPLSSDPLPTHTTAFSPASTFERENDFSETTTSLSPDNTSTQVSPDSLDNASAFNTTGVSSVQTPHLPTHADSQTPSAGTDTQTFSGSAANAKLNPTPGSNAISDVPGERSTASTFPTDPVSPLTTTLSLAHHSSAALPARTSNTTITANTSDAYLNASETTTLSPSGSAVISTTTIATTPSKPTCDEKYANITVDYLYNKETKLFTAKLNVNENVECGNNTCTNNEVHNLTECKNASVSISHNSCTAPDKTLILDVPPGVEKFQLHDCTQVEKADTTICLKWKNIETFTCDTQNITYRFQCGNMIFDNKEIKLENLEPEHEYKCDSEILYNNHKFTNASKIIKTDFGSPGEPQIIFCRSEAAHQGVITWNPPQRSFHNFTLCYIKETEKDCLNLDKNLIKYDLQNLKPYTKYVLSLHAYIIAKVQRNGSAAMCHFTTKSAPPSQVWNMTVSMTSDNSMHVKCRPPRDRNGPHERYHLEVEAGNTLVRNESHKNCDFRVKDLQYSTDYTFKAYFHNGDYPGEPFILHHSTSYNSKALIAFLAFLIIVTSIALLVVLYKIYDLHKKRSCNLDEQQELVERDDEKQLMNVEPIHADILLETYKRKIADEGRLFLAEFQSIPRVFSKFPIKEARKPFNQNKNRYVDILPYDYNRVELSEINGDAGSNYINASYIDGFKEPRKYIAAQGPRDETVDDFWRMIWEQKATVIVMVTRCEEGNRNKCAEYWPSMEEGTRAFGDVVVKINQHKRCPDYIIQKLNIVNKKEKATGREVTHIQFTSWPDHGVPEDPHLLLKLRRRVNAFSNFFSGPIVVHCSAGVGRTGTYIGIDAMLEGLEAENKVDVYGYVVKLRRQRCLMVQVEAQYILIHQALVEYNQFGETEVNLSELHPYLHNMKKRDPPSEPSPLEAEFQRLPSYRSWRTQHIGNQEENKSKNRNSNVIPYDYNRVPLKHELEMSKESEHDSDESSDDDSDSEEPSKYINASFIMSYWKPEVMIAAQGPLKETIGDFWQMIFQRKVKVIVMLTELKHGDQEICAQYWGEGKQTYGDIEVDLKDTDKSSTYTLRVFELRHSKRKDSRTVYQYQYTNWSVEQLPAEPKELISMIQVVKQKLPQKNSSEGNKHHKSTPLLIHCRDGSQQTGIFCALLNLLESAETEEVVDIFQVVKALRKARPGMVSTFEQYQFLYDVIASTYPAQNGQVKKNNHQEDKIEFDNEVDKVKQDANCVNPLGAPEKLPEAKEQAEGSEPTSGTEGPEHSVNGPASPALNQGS

[5] = target: T4, M-phase inducer phosphatase 2 (Homo sapiens) (UniProt P30305); experiment: Inhibitory activity against cdc25B phosphatase at 10 uM; outline: as §1
T4 sequence (whole entry): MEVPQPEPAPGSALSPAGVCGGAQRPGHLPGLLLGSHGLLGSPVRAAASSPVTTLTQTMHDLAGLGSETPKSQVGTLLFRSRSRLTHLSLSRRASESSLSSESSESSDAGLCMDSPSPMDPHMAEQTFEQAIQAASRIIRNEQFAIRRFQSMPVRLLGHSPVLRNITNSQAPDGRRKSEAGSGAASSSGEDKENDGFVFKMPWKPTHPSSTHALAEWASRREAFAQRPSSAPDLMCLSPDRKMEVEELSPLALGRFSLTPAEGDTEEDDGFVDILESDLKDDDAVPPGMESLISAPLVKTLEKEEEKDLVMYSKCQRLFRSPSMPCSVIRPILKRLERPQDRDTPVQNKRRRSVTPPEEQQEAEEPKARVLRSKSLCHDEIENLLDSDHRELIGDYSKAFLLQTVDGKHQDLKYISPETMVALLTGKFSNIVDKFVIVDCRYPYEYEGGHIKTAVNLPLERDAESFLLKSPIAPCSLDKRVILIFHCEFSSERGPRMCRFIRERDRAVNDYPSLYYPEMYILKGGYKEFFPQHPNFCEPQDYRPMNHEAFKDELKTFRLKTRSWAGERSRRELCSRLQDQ

[6] = target: Receptor-type tyrosine-protein phosphatase F (Homo sapiens, UniProt P10586); experiment: Inhibitory activity against LAR protein tyrosine phosphatase at 10 uM; outline: as §1
Receptor-type tyrosine-protein phosphatase F, sequence (P10586 whole entry): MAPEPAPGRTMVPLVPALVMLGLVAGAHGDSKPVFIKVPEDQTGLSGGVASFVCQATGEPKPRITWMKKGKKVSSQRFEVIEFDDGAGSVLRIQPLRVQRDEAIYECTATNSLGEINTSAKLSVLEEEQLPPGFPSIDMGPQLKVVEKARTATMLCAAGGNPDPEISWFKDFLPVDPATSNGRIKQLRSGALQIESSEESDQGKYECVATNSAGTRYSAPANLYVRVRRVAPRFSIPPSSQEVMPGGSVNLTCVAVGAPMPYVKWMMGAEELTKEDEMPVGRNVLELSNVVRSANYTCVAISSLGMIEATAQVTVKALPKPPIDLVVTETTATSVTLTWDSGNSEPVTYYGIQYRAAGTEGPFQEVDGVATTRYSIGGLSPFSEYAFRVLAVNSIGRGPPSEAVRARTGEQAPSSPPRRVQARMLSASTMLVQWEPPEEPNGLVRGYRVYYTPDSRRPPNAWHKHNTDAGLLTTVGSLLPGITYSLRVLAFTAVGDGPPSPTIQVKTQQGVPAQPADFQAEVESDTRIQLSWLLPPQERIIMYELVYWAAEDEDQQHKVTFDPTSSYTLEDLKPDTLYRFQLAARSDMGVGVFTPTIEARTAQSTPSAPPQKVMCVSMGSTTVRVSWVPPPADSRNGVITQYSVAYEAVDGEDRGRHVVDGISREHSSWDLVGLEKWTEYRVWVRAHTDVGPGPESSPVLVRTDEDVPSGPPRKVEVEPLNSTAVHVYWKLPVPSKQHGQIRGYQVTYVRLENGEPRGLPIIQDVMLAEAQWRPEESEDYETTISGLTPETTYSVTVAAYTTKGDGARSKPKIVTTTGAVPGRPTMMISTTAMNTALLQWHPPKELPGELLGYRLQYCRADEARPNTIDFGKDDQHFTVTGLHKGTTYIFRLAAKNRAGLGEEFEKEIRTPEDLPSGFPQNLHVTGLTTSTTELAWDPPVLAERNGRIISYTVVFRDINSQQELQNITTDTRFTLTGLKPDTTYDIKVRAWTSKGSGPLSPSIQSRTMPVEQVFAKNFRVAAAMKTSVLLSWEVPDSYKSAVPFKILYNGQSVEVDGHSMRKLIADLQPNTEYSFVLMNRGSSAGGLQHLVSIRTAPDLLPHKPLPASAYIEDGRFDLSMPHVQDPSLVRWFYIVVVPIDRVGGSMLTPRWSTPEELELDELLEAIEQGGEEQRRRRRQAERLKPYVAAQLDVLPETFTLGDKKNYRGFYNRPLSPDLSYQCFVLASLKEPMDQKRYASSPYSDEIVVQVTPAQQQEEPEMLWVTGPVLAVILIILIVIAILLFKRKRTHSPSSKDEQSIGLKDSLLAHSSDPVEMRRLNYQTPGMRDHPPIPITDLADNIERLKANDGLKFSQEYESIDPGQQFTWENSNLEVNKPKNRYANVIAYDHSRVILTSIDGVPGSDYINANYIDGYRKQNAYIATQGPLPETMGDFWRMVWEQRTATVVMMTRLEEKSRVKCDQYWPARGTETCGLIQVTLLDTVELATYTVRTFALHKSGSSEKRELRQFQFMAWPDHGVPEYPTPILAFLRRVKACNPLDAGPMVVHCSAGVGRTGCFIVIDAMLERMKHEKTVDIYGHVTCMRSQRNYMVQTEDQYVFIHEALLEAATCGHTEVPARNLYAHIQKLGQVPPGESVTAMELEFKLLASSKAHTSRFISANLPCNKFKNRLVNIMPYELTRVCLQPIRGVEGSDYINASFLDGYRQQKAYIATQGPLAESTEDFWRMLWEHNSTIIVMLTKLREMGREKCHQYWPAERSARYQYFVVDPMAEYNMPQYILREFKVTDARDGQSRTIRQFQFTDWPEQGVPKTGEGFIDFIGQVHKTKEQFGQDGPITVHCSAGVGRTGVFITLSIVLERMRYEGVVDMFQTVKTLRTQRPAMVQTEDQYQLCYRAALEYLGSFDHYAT

[7] = target: Serine/threonine-protein phosphatase PP1-gamma catalytic subunit (Homo sapiens, UniProt P36873); experiment: Inhibitory activity against Protein phosphatase 1 at 10 uM; outline: as §1
Serine/threonine-protein phosphatase PP1-gamma catalytic subunit, sequence (P36873 2-323 limits assumed): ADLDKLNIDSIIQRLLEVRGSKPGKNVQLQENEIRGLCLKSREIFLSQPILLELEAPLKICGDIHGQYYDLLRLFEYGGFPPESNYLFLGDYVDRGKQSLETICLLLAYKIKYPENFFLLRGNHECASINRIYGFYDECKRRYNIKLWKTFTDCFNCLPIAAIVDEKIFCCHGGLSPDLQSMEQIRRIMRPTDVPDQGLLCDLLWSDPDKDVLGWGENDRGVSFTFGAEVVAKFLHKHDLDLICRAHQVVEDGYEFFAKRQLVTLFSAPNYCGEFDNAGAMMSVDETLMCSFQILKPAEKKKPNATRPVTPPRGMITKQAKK

[8] = Inhibitory activity against protein phosphatase type 2A at 10 uM; outline: as §1
[9] = target: Tyrosine-protein phosphatase YopH (Yersinia enterocolitica) (UniProt P15273); experiment: Inhibitory activity against YOP protein tyrosine phosphatase at 10 uM
Tyrosine-protein phosphatase YopH (Yersinia enterocolitica), sequence (P15273 whole entry): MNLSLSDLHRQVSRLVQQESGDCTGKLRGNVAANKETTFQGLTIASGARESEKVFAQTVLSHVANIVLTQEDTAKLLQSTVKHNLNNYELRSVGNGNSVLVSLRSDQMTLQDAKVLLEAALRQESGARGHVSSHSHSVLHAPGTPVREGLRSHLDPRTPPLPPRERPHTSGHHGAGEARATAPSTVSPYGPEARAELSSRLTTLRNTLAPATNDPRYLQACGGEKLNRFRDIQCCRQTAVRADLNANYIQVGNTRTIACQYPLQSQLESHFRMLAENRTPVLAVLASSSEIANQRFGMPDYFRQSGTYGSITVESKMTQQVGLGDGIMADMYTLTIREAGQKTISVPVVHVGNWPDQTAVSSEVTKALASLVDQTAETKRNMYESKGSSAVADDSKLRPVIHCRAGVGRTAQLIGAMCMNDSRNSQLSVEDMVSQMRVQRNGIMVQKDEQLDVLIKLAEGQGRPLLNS
Outline: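 Yop phosphatase tested in the nine-phosphatase selectivity panel with 20 μM fluorescein diphosphate as substrate. Inhibitor tested at a single concentration of 10 μM; the value is % inhibition.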

[10] = target: T5, M-phase inducer phosphatase 1 (Homo sapiens) (UniProt P30304); experiment: Inhibitory activity against cdc25A phosphatase at 10 uM; outline: as §1
T5 sequence (whole entry): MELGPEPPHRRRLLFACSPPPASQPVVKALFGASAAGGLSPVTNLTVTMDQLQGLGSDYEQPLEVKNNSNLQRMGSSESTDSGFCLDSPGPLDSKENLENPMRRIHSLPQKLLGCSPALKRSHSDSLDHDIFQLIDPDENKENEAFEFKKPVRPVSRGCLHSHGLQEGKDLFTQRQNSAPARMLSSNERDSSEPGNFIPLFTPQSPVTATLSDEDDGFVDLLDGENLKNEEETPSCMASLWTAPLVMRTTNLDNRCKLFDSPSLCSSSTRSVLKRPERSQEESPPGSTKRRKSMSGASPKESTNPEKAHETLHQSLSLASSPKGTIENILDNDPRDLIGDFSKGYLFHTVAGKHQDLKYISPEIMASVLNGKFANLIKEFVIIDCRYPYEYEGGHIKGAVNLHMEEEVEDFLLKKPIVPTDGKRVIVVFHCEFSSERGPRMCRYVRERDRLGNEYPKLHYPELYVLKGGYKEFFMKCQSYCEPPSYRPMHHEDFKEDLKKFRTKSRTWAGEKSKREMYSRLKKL

Structure (SMILES) | inhibition [1] | other results
COc1ccc(C(=O)c2ccc3c(-c4ccc(OCC(=O)NCN5CCOCC5)cc4)nocc2-3)cc1 | inactive | 
CC(=O)c1ccc2c(-c3ccc(OCC(=O)O)cc3)nocc1-2 | inactive | 
O=C(O)COc1ccc(-c2noc(-c3ccccc3)c3cccc2-3)cc1 | 1.1% | 
Cc1onc(-c2ccc(OCC(=O)O)cc2)c2cccc1-2 | inactive | 
CCCCCCCCCCCCCCC(=O)c1ccc2c(-c3ccc(OCC(=O)O)cc3)nocc1-2 | 101% | IC50 [2]: 0.27 µM
Oc1ccc(-c2nocc3cccc2-3)cc1 | 18.5% | 
COc1ccc(-c2nocc3cccc2-3)cc1 | 3% | 
COc1ccc(C(=O)c2ccc3c(-c4cc(Br)c(OCC(=O)O)c(Br)c4)nocc2-3)cc1 | 101% | inhibition [3]: 53.4%; inhibition [4]: 100%; inhibition [5]: 100%; inhibition [6]: 57.7%; inhibition [7]: 106%; inhibition [8]: 41.8%; IC50 [2]: 1.64 µM; inhibition [9]: 101%; inhibition [10]: 40.5%
COc1ccc(C(=O)c2ccc3c(-c4ccc(OCC(=O)N5CCN(Cc6ccccc6)CC5)cc4)nocc2-3)cc1 | 68.8% | IC50 [2]: 5.48 µM
O=C(O)COc1ccc(-c2nocc3c(C(=O)c4ccc(Cl)cc4)ccc2-3)cc1 | 14.3% | 
N#Cc1cccc(C(=O)c2ccc3c(-c4ccc(OCC(=O)O)cc4)nocc2-3)c1 | inactive | 
COc1ccc(C(=O)c2ccc3c(-c4ccc(OC)cc4)nocc2-3)cc1 | 32% | 
O=C(O)COc1ccc(-c2nocc3cccc2-3)cc1 | 27.4% | 
O=C(O)COc1ccc(-c2nocc3c(C(=O)c4cccc(C(F)(F)F)c4)ccc2-3)cc1 | 68.9% | IC50 [2]: 7.55 µM
COc1ccc(C(=O)c2ccc3c(-c4ccc(OCC(=O)O)cc4)noc(C)c2-3)cc1 | inactive | 
COc1ccccc1C(=O)c1ccc2c(-c3ccc(OCC(=O)O)cc3)nocc1-2 | 3.8% | 
COc1ccc(O)c(CC(=O)c2ccc3c(-c4ccc(OCC(=O)O)cc4)nocc2-3)c1 | 48.7% | 

Structure (SMILES) | inhibition [1] | other results
COc1ccc(CC(=O)c2ccc3c(-c4ccc(OCC(=O)O)cc4)nocc2-3)cc1 | 85.5% | IC50 [2]: 5.63 µM
O=C(O)COc1ccc(-c2nocc3c(C(=O)c4ccco4)ccc2-3)cc1 | inactive | 
COc1ccc(C(=O)c2ccc3c(-c4ccc(OC(C(=O)O)C(=O)O)cc4)nocc2-3)cc1 | 3.3% | 
CCOC(=O)/C=C/c1ccc2c(-c3ccc(OCC(=O)O)cc3)nocc1-2 | inactive | 
COc1ccc(-c2nocc3c(C(=O)c4ccc(Cl)cc4Cl)ccc2-3)cc1 | 101% | IC50 [2]: 3.4 µM
O=C(O)COc1ccc(-c2nocc3c(C(=O)c4ccccc4F)ccc2-3)cc1 | 11.9% | 
O=C(c1ccc2c(-c3ccc(OC(CCO)C(=O)O)cc3)nocc1-2)C1CCCC1 (configuration not stated) | inactive | 
O=C(c1ccc2c(-c3ccc(OC(C(=O)O)C(=O)O)cc3)nocc1-2)C1CCCC1 | 76.7% | IC50 [2]: 8.19 µM
O=C(O)COc1ccc(-c2nocc3c(C(=O)c4ccc(Cl)cc4Cl)ccc2-3)cc1 | 38% | 
O=C(O)COc1ccc(-c2nocc3c(C(=O)CCC4CCCC4)ccc2-3)cc1 | 42.4% | 
COc1cccc(C(=O)c2ccc3c(-c4ccc(OCC(=O)O)cc4)nocc2-3)c1 | 87.4% | IC50 [2]: 1.96 µM
CCOC(=O)COc1ccc(-c2nocc3cccc2-3)cc1 | 2.1% | 
COc1ccc(C(=O)c2ccc3c(-c4ccc(O[C@@H](Cc5ccccc5)C(=O)O)cc4)nocc2-3)cc1 | 80.1% | inhibition [3]: -6.83%; inhibition [4]: 95.7%; inhibition [5]: 89.7%; inhibition [6]: 17.3%; inhibition [7]: 63.5%; IC50 [2]: 7.82 µM; inhibition [9]: 96.8%; inhibition [10]: 10.3%
COc1ccc(C(=O)c2ccc3c(-c4ccc(OCC(=O)NCCO)cc4)nocc2-3)cc1 | inactive | 
COCCNCc1ccc(C(=O)c2ccc3c(-c4ccc(OCC(=O)O)cc4)nocc2-3)cc1 | 10.2% | 
O=C(O)COc1ccc(-c2nocc3c(C(=O)C4CCCC4)ccc2-3)cc1 | 15.7% | 
